Assay results reported in ChEMBL document CHEMBL4145561, “Tiacumicin Congeners with Improved Antibacterial Activity from a Halogenase-Inactivated Mutant” (2018).
≈ marks a conversion by molar mass, not a printed value.

Tests used:
Format in all cases: functional
[1] = test system: Staphylococcus aureus; test: Antimicrobial activity against Staphylococcus aureus ATCC 29213 by broth microdilution method
Procedure, shortened: (§1)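 Mueller Hinton broth microdilution; MIC read as the minimal inhibitory concentration. Run against a panel of indicator strains that included MRSA, S. aureus ATCC 29213, B. thuringiensis SCSIO BT01, M. luteus SCSIO ML 01 and E. faecalis ATCC 29212.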

[2] = test system: Staphylococcus aureus; test: Antimicrobial activity against methicillin-resistant Staphylococcus aureus isolate shhs-A1 by broth microdilution method
Procedure, shortened: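 Minimal inhibitory concentration determined by broth microdilution in Mueller Hinton broth against methicillin-resistant S. aureus shhs-A1, one strain of an indicator panel that also included S. aureus ATCC 29213, B. thuringiensis SCSIO BT01, M. luteus SCSIO ML 01 and E. faecalis ATCC 29212.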

[3] = test system: Micrococcus luteus; test: Antimicrobial activity against Micrococcus luteus SCSIO ML01 by broth microdilution method; procedure, shortened: as §1
[4] = test system: Bacillus thuringiensis; test: Antimicrobial activity against Bacillus thuringiensis SCSIO BT01 by broth microdilution method; procedure, shortened: as §1
[5] = test system: Enterococcus faecalis; test: Antimicrobial activity against Enterococcus faecalis ATCC 29212 by broth microdilution method; procedure, shortened: as §1

Compound | MIC [1] | MIC [2] | MIC [3] | MIC [4] | MIC [5]
CCc1cc(O)cc(O)c1C(=O)O[C@H]1[C@H](O)[C@H](OC)[C@H](OC/C2=C\C=C\C[C@H](O)/C(C)=C/[C@H](CC)[C@@H](O[C@@H]3OC(C)(C)[C@@H](OC(=O)C(C)C)[C@H](O)[C@@H]3O)/C(C)=C/C(C)=C/C[C@@H]([C@@H](C)O)OC2=O)O[C@@H]1C | 2 µg/mL (≈ 2.02 µM) | 2 µg/mL (≈ 2.02 µM) | 2 µg/mL (≈ 2.02 µM) | 1 µg/mL (≈ 1.01 µM) | 16 µg/mL (≈ 16.2 µM)
CCc1cc(O)cc(O)c1C(=O)O[C@H]1[C@H](O)[C@H](OC)[C@H](OC/C2=C\C=C\C[C@H](O)/C(C)=C/[C@H](CC)[C@@H](O[C@@H]3OC(C)(C)[C@@H](OC(=O)C(C)C)[C@H](O)[C@@H]3O)/C(C)=C/C(C)=C/C[C@@H](CC)OC2=O)O[C@@H]1C | > 128 µg/mL | > 128 µg/mL | > 128 µg/mL | 4 µg/mL (≈ 4.11 µM) | > 128 µg/mL
CCc1c(Cl)c(O)c(Cl)c(O)c1C(=O)O[C@H]1[C@H](O)[C@H](OC)[C@H](OC/C2=C\C=C\C[C@H](O)/C(C)=C/[C@H](CC)[C@@H](O[C@@H]3OC(C)(C)[C@@H](OC(=O)C(C)C)[C@H](O)[C@@H]3O)/C(C)=C/C(C)=C/C[C@@H]([C@@H](C)O)OC2=O)O[C@@H]1C [FIDAXOMICIN] | 4 µg/mL (≈ 3.78 µM) | 1 µg/mL (≈ 0.945 µM) | 4 µg/mL (≈ 3.78 µM) | 2 µg/mL (≈ 1.89 µM) | 16 µg/mL (≈ 15.1 µM)
CCC(=O)O[C@H]1[C@H](O)[C@H](O)[C@H](O[C@H]2/C(C)=C/C(C)=C/C[C@@H]([C@@H](C)O)OC(=O)/C(CO[C@@H]3O[C@H](C)[C@@H](OC(=O)c4c(O)cc(O)cc4CC)[C@H](O)[C@@H]3OC)=C/C=C/C[C@H](O)/C(C)=C/[C@@H]2CC)OC1(C)C | 8 µg/mL (≈ 8.2 µM) | 8 µg/mL (≈ 8.2 µM) | 16 µg/mL (≈ 16.4 µM) | 2 µg/mL (≈ 2.05 µM) | 32 µg/mL (≈ 32.8 µM)
CCc1cc(O)cc(O)c1C(=O)O[C@H]1[C@H](O)[C@H](OC)[C@H](OC/C2=C\C=C\C[C@H](O)/C(C)=C/[C@H](CC)[C@@H](O[C@@H]3OC(C)(C)[C@@H](O)[C@H](O)[C@@H]3O)/C(C)=C/C(C)=C/C[C@@H](CC)OC2=O)O[C@@H]1C | > 128 µg/mL | > 128 µg/mL | 8 µg/mL (≈ 8.86 µM) | 16 µg/mL (≈ 17.7 µM) | > 128 µg/mL
CC[C@H]1/C=C(\C)[C@@H](O)C/C=C/C=C(\CO[C@@H]2O[C@H](C)[C@@H](OC(=O)c3c(C)cc(O)cc3O)[C@H](O)[C@@H]2OC)C(=O)O[C@H]([C@@H](C)O)C/C=C(C)/C=C(\C)[C@@H]1O[C@@H]1OC(C)(C)[C@@H](OC(=O)C(C)C)[C@H](O)[C@@H]1O | 16 µg/mL (≈ 16.4 µM) | 16 µg/mL (≈ 16.4 µM) | 16 µg/mL (≈ 16.4 µM) | 8 µg/mL (≈ 8.2 µM) | 64 µg/mL (≈ 65.6 µM)
CC[C@@H]1C/C=C(C)/C=C(\C)[C@H](O[C@@H]2OC(C)(C)[C@@H](O)[C@H](O)[C@@H]2O)[C@@H](CC)/C=C(\C)[C@@H](O)C/C=C/C=C(\CO[C@@H]2O[C@H](CO)[C@@H](O)[C@H](O)[C@@H]2O)C(=O)O1 | > 128 µg/mL | > 128 µg/mL | > 128 µg/mL | > 128 µg/mL | > 128 µg/mL
CCc1cc(O)cc(O)c1C(=O)O[C@H]1[C@H](O)[C@H](OC)[C@H](OC/C2=C\C=C\C[C@H](O)/C(C)=C/[C@H](CC)[C@@H](O[C@@H]3OC(C)(C)[C@@H](OC(C)=O)[C@H](O)[C@@H]3O)/C(C)=C/C(C)=C/C[C@@H]([C@@H](C)O)OC2=O)O[C@@H]1C | 128 µg/mL (≈ 133 µM) | > 128 µg/mL | 64 µg/mL (≈ 66.6 µM) | 8 µg/mL (≈ 8.32 µM) | > 128 µg/mL
CCc1cc(O)cc(O)c1C(=O)O[C@H]1[C@H](O)[C@H](OC)[C@H](OC/C2=C\C=C\C[C@H](O)/C(C)=C/[C@H](CC)[C@@H](O[C@@H]3OC(C)(C)[C@@H](OC(=O)C(C)C)[C@H](O)[C@@H]3O)/C(C)=C/C(C)=C/C[C@@H](C(C)=O)OC2=O)O[C@@H]1C | > 128 µg/mL | > 128 µg/mL | > 128 µg/mL | 8 µg/mL (≈ 8.1 µM) | > 128 µg/mL
CC[C@H]1/C=C(\C)[C@@H](O)C/C=C/C=C(\CO[C@@H]2O[C@H](C)[C@@H](O)[C@H](O)[C@@H]2OC)C(=O)O[C@H]([C@@H](C)O)C/C=C(C)/C=C(\C)[C@@H]1O[C@@H]1OC(C)(C)[C@@H](OC(=O)C(C)C)[C@H](O)[C@@H]1O | > 128 µg/mL | > 128 µg/mL | > 128 µg/mL | > 128 µg/mL | > 128 µg/mL
CCCc1cc(O)cc(O)c1C(=O)O[C@H]1[C@H](O)[C@H](OC)[C@H](OC/C2=C\C=C\C[C@H](O)/C(C)=C/[C@H](CC)[C@@H](O[C@@H]3OC(C)(C)[C@@H](OC(=O)C(C)C)[C@H](O)[C@@H]3O)/C(C)=C/C(C)=C/C[C@@H]([C@@H](C)O)OC2=O)O[C@@H]1C | 2 µg/mL (≈ 1.99 µM) | 2 µg/mL (≈ 1.99 µM) | 1 µg/mL (≈ 0.997 µM) | 0.5 µg/mL (≈ 0.498 µM) | 4 µg/mL (≈ 3.99 µM)
CCc1cc(O)cc(O)c1C(=O)O[C@H]1[C@H](O)[C@H](O)[C@H](OC/C2=C\C=C\C[C@H](O)/C(C)=C/[C@H](CC)[C@@H](O[C@@H]3OC(C)(C)[C@@H](OC(=O)C(C)C)[C@H](O)[C@@H]3O)/C(C)=C/C(C)=C/C[C@@H](CC)OC2=O)O[C@@H]1C | > 128 µg/mL | > 128 µg/mL | > 128 µg/mL | 16 µg/mL (≈ 16.7 µM) | > 128 µg/mL
